Results taken from PMC3119721 (Biochemistry, 2011).

Legend:
[1] = target: PduO-type ATP-dependent cob(I)alamin adenosyltransferase (ATR) (Methylorubrum extorquens, UniProt C5AZG1, DEL180-190); experiment: isothermal titration calorimetry; format: binding
Summary of the method: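 Recombinant His-tagged M. extorquens ATR, D180X mutant, expressed in E. coli BL21(DE3) and Ni-NTA purified. 40–45 μM protein in 50 mM HEPES pH 8, 0.3 M KCl, 10 mM MgCl2, 5% glycerol at 4 °C, titrated with 45 aliquots of 1–2 mM ATP or AdoCbl. KA, ΔH° and ΔS° were obtained from two-site (ATP) or single-site (AdoCbl) fits, in triplicate.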

[2] = system: Nc1ncnc2c1ncn2[C@@H]1O[C@H](COP(=O)(O)OP(=O)(O)OP(=O)(O)O)[C@@H](O)[C@H]1O; experiment: purified protein; format: biochemical, Methylorubrum extorquens; conditions: printed as D180X; 55 μM HOCbl (reduced to cob(I)alamin), ATP 0.5-300 μM
[3] = substrate: Nc1ncnc2c1ncn2[C@@H]1O[C@H](COP(=O)(O)OP(=O)(O)OP(=O)(O)O)[C@@H](O)[C@H]1O; experiment: purified protein; format: biochemical, Methylorubrum extorquens; conditions: apparent; 55 μM HOCbl (reduced to cob(I)alamin), ATP 0.5-300 μM

## Nc1ncnc2c1ncn2[C@@H]1O[C@H](COP(=O)(O)OP(=O)(O)OP(=O)(O)O)[C@@H](O)[C@H]1O [ATP]
[1]
  Kd: 480 ± 20 nM

## PduO-type ATP-dependent cob(I)alamin adenosyltransferase (ATR) (Methylorubrum extorquens AM1; DEL180-190)
[2]
  Km: 9.5 ± 1.2 µM
  kcat: (2.5 ± 0.1) × 10^−1 s^−1
  kcat/Km: 27000 ± 1000 M⁻¹ s⁻¹

B1: PduO-type ATP-dependent cob(I)alamin adenosyltransferase (ATR) (Methylorubrum extorquens AM1) (protein)
chain: MVKLNRIYTRTGDQGTTGLANGERRSKADLRVEAYGTVDETNACIGLARLTAEPALDAMLARIQNDLFDLGADLATPPSDKPLGYEPLRIVPAQVQRLETEIDALNANIPPLKSFVLPGGSAAAAALHLARTVCRRAERLVVALSGVESEAISGEALQYLNRLSDFLFVASRAANRDGADDVLWVPGQNR
[3]
  Km: 8.4 ± 1.4 µM
